One compound from ChEMBL document CHEMBL5678802, “Small-molecule p21-activated kinase inhibitor PF-3758309 is a potent inhibitor of oncogenic signaling and tumor growth” (Proc Natl Acad Sci U S A, 2010) can be followed below.

Activity calls are given as the source filed them. The rule behind the calls is not given here.

One assay deals with SW-403. In words: Antiproliferative activity against human SW403 cells assessed as inhibition of cell proliferation incubated for 3 days by CellTiter-Glo Luminescent Cell Viability Assay. In kind it is functional, cell-based. The conditions noted are these: SW-403, 72 h. In outline: (§1)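 Cells of each line were plated in 384-well plates on day 1 and exposed to compound from day 2 for 3 days. On day 5 all medium was aspirated. Viable cell number was read by CellTiter-Glo luminescence, which quantifies cellular ATP.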

Another assay has as its system HT-29. The assay can be described thus: Antiproliferative activity against human HT-29 cells assessed as inhibition of cell proliferation incubated for 3 days by CellTiter-Glo Luminescent Cell Viability Assay. In kind it is functional, cell-based. The settings on record: HT-29, 72 h. Put shortly: (§2)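 Cancer cell lines seeded in 384-well plates on day 1; compound added on day 2 and left for 3 days. On day 5 all medium was aspirated, and viable cells were quantified by CellTiter-Glo luminescence, which measures cellular ATP. Dose-dependent effects on proliferation were determined.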

The next assay relates to COLO 320DM. The assay can be described thus: Antiproliferative activity against human COLO 320DM cells assessed as inhibition of cell proliferation incubated for 3 days by CellTiter-Glo Luminescent Cell Viability Assay. The class given is functional, cell-based. The conditions noted are these: 72 h. In outline:
as §2

Assay [1] is described as follows: Antiproliferative activity against human GTL16S4 acquired resistance cells assessed as inhibition of cell proliferation incubated for 3 days by CellTiter-Glo Luminescent Cell Viability Assay. The settings on record: 72 h. In kind it is functional, cell-based. In outline: as §2
For the next assay, the system named is NCI-H2347. The assay can be described thus: Antiproliferative activity against human NCI-H2347 cells assessed as inhibition of cell proliferation incubated for 3 days by CellTiter-Glo Luminescent Cell Viability Assay. In kind it is functional, cell-based. The conditions noted are these: NCI-H2347, 72 h. Put shortly:
as §1

A further assay deals with NCI-H1395. In words: Antiproliferative activity against human NCI-H1395 cells assessed as inhibition of cell proliferation incubated for 3 days by CellTiter-Glo Luminescent Cell Viability Assay. The class given is functional, cell-based. The conditions noted are these: NCI-H1395, 72 h. In outline: as §2
For a further assay, the system named is NCI-H226. In words: Antiproliferative activity against human NCI-H226 cells assessed as inhibition of cell proliferation incubated for 3 days by CellTiter-Glo Luminescent Cell Viability Assay. The conditions noted are these: NCI-H226, 72 h. In kind it is functional, cell-based. Put shortly:
as §1

A short description of assay [2]: Antiproliferative activity against human PaTu 8988s cells assessed as inhibition of cell proliferation incubated for 3 days by CellTiter-Glo Luminescent Cell Viability Assay. The class given is functional, cell-based. The conditions noted are these: 72 h. In outline:
as §1

In another assay the test system is NCI-H1355. In words: Inhibition of anchorage independent cell growth in human NCI-H1355 cells incubated for 6 days by Alamar blue reagent based fluorescence plate reader analysis. The class given is functional. The conditions noted are these: NCI-H1355, 144 h.
In the next assay the test system is NCI-H1437. In words: Inhibition of anchorage independent cell growth in human NCI-H1437 cells incubated for 6 days by Alamar blue reagent based fluorescence plate reader analysis. The conditions noted are these: NCI-H1437, 144 h. The class given is functional.
The next assay relates to NCI-H1838. The assay can be described thus: Inhibition of anchorage independent cell growth in human NCI-H1838 cells incubated for 6 days by Alamar blue reagent based fluorescence plate reader analysis. The settings on record: NCI-H1838, 144 h. In kind it is functional.
Another assay has as its system MCF10. In words: Antiproliferative activity against human MCF10 cells assessed as inhibition of cell proliferation incubated for 3 days by CellTiter-Glo Luminescent Cell Viability Assay. In kind it is functional, cell-based. The settings on record: MCF10, 72 h. Put shortly: as §2
The test system of another assay is HCC1187. In words: Antiproliferative activity against human HCC1187 cells assessed as inhibition of cell proliferation incubated for 3 days by CellTiter-Glo Luminescent Cell Viability Assay. The class given is functional, cell-based. The settings on record: HCC1187, 72 h. In outline:
as §2

A further assay deals with BT-20. The assay can be described thus: Antiproliferative activity against human BT-20 cells assessed as inhibition of cell proliferation incubated for 3 days by CellTiter-Glo Luminescent Cell Viability Assay. The class given is functional, cell-based. The conditions noted are these: BT-20, 72 h. Put shortly: as §2
The target of assay [3] is T1, cGMP-dependent protein kinase 1 (Homo sapiens, UniProt Q13976).
T1 sequence (Q13976 whole entry): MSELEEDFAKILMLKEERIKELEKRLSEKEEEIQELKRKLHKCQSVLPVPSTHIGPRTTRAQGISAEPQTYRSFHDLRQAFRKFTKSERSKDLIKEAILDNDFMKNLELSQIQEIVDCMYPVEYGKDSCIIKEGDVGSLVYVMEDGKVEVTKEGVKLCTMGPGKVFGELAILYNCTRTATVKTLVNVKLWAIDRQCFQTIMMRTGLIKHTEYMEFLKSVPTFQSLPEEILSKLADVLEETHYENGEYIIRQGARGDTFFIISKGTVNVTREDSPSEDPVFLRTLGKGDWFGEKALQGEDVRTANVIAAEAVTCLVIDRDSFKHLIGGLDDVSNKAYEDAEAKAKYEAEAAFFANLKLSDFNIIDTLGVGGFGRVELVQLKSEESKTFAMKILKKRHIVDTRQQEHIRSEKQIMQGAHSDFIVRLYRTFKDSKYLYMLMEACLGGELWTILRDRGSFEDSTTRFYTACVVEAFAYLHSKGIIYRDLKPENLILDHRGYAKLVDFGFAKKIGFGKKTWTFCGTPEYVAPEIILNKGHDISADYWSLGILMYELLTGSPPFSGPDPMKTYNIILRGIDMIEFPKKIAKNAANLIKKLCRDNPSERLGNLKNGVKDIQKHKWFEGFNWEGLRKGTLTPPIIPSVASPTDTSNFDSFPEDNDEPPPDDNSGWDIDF
The assay can be described thus: Inhibition of human PRKG1 assessed as inhibition constant in presence of ATP.

For assay [4], the target named is Protein kinase C gamma type (Homo sapiens, UniProt P05129). The assay can be described thus: Inhibition of human PKCgamma in presence of ATP.
Assay [5] has as its target Serine/threonine-protein kinase Chk2 (Homo sapiens, UniProt O96017). The assay can be described thus: Inhibition of human CHK2 in presence of ATP by cellular assay.
Assay [6] concerns the target Ribosomal protein S6 kinase alpha-2 (Homo sapiens, UniProt Q15349). The assay can be described thus: Inhibition of human RSK3 in presence of ATP by cellular assay.
Assay [7] addresses High affinity nerve growth factor receptor (Homo sapiens, UniProt P04629). In words: Inhibition of human TRKa in presence of ATP by cellular assay.
For assay [8], the system named is HCT-116. The assay can be described thus: Induction of cell cycle arrest in human HCT-116 cells assessed as accumulation of cells at S phase at 100 nM measured after 48 hrs by fluorescence activated cell sorter analysis (reference value: 26.15%). In kind it is functional.
Assay [9] relates to HCT-116. In words: Antitumor activity against human HCT-116 cells xenografted in nude mouse assessed as tumor growth inhibition at 1.1 mg/kg administered via pump for 9 days relative to control. In kind it is functional. The conditions noted are these: HCT-116, 216 h, time 9 day, read-out: TGI.
Assay [10] can be described thus: In vivo inhibition of PAK4 in nude mouse xenografted with human HCT-116 cells assessed as reduction in phosphorylated GEF-H1 level at 1.1 to 3.3 mg/kg, sc administered for 6 days by ELISA relative to control. The class given is functional. More on the design: scale not given: the % may be the effect or the level left. The conditions noted are these: dose 1.1-3.3 mg/kg, time 6 day.

Assay [11] deals with HCT-116. In words: Antitumor activity against human HCT-116 cells xenografted in nude mouse assessed as reduction in BAD phosphorylation at S112 residue at 15 to 150 mg/kg/day administered via pump for 18 hrs by Reverse-Phase protein array analysis. The settings on record: dose 15-150 mg/kg/day. In kind it is functional, organism-based.
Assay [12] has as its system HCT-116. In words: Antitumor activity against human HCT-116 cells xenografted in nude mouse assessed as reduction in Src phosphorylation at Y527 residue at 15 to 150 mg/kg/day administered via pump for 18 hrs by Reverse-Phase protein array analysis. In kind it is functional, organism-based. The settings on record: dose 15-150 mg/kg/day.

Chain of Ribosomal protein S6 kinase alpha-2 (Q15349 whole entry): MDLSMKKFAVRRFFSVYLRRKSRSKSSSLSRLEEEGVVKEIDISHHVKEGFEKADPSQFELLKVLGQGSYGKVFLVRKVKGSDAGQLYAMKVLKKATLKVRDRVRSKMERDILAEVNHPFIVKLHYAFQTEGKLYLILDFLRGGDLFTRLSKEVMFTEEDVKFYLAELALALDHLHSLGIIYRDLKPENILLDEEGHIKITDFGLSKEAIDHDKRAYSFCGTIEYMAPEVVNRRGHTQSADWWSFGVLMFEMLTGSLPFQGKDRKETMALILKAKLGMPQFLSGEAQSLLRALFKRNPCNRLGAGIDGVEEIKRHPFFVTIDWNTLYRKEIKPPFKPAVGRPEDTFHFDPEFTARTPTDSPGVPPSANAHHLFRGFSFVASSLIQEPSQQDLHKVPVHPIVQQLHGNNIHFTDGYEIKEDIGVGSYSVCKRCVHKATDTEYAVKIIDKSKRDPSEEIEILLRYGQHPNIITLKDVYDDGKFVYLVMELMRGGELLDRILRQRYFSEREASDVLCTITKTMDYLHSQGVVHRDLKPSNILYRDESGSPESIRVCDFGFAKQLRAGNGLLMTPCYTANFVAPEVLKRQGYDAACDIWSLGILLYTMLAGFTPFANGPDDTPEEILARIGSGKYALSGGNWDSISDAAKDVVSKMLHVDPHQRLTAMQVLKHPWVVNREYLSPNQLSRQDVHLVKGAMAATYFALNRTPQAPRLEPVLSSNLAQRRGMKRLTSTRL
Chain of High affinity nerve growth factor receptor (P04629 whole entry): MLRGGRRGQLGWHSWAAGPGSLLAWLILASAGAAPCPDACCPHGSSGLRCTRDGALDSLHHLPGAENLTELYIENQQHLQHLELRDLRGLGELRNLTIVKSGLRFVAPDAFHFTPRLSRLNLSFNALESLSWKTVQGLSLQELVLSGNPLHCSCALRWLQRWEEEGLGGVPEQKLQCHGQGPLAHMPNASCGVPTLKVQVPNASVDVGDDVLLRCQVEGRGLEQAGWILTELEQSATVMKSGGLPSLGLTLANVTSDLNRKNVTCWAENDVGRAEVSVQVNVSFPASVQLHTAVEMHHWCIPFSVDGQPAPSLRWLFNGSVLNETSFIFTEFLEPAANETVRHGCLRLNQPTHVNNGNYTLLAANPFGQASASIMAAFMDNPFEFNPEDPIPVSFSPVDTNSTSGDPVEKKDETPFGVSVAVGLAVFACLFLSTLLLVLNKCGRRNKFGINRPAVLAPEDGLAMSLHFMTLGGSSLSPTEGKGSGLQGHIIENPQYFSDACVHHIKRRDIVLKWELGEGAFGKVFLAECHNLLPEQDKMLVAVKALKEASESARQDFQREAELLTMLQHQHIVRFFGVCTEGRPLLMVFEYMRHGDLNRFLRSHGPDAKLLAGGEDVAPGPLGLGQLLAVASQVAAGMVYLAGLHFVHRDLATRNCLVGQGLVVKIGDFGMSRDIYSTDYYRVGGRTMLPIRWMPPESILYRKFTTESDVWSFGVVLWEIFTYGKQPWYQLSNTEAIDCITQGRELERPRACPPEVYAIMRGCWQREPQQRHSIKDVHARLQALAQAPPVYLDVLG
Chain of Serine/threonine-protein kinase Chk2 (O96017 whole entry): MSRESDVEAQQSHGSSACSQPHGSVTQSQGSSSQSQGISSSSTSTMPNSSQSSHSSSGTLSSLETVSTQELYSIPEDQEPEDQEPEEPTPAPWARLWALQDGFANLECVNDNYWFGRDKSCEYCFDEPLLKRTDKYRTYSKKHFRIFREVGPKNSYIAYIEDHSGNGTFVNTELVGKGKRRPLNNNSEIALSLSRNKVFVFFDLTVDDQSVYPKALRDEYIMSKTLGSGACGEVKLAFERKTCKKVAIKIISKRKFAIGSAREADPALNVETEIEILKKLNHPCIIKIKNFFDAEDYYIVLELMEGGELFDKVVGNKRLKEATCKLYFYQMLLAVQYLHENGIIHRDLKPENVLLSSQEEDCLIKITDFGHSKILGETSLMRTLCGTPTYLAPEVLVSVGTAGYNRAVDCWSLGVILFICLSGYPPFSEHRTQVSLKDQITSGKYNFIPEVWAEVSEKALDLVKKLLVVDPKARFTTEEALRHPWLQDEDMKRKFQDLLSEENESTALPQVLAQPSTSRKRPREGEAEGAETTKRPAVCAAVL

Regarding `Cc1nc(Nc2n[nH]c3c2CN(C(=O)N[C@H](CN(C)C)c2ccccc2)C3(C)C)c2sccc2n1` [PF-03758309], the IC50 in the assay with SW-403 turned out to be 2.2 nM; in the assay on HT-29 it was 4.3 nM; with COLO 320DM, 205 nM; in assay [1], 10000 nM; with NCI-H2347 it was 2 nM; in the assay with NCI-H1395, 6.4 nM. Besides, the IC50 with NCI-H226 stood at 9.3 nM; in [2], 738 nM; in the assay with NCI-H1355 it was 14.2 nM; in the assay with NCI-H1437, 4.8 nM; in the assay with NCI-H1838 it was 9.59 nM; in the assay on MCF10, 0.21 nM. Moreover, the half-maximal inhibitory concentration (IC50) with HCC1187 is 0.24 nM; with BT-20 it was 81.7 nM; in [4], 59.2 nM; in assay [5], 302 nM; in assay [6] it was 1960 nM; in assay [7], 2410 nM. Further, the Ki in assay [3] was determined as 15 nM. For the same compound, the Activity in the assay with HCT-116 [8] came to 14.37%; in [10] it was 54%. The inhibition in vivo at 1.1 mg/kg in the assay with HCT-116 [9] turned out to be 104%. The outcome in the assay on HCT-116 [11] and with HCT-116 [12] was Active.
